ChEMBL document CHEMBL4382246, “Synthesis, biological evaluation, and molecular docking investigation of 3-amidoindoles as potent tubulin polymerization inhibitors” (Eur J Med Chem, 2019)
Active and inactive are the calls of the source. The calls are words filed in the database; no cut-off is given here.

Key:
MCF7 = assay: Cytotoxicity against human MCF7 cells after 72 hrs by MTT assay; type: functional, cell-based; conditions: MCF7, 72 h
Outline: (§1)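 Lines kept in RPMI-1640 with 10% FBS. Cells were seeded at 2×10³ per well and allowed to attach for 24 h at 37 °C. Medium was then replaced with medium holding serial dilutions from 100 mM DMSO stocks, with 0.1% DMSO as negative control, for 72 h at 37 °C. […] IC50 was fitted from the concentration series as the mean ± SD of three independent experiments run in duplicate.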

MDA-MB-231 = assay: Cytotoxicity against human MDA-MB-231 cells after 72 hrs by MTT assay; type: functional, cell-based; conditions: MDA-MB-231, 72 h; outline: as §1
BT-549 [1] = assay: Cytotoxicity against human BT549 cells after 72 hrs by MTT assay; type: functional, cell-based; conditions: BT-549, 72 h; outline: as §1
T47D = assay: Cytotoxicity against human T47D cells after 72 hrs by MTT assay; type: functional, cell-based; outline: as §1
MDA-MB-468 = assay: Cytotoxicity against human MDA-MB-468 cells after 72 hrs by MTT assay; type: functional, cell-based; conditions: MDA-MB-468, 72 h; outline: as §1
Hs-578T = assay: Cytotoxicity against human Hs578T cells after 72 hrs by MTT assay; type: functional, cell-based; outline: as §1
BT-549 [2] = assay: Cell cycle arrest in human BT549 cells assessed as accumulation of cells at G0/G1 phase at 2 uM after 24 hrs by propidium iodide staining-based flow cytometric analysis (reference value: 65.28%); type: functional
BT-549 [3] = assay: Cell cycle arrest in human BT549 cells assessed as accumulation of cells at S phase at 2 uM after 24 hrs by propidium iodide staining-based flow cytometric analysis (reference value: 25.84%); type: functional
BT-549 [4] = assay: Cell cycle arrest in human BT549 cells assessed as accumulation of cells at G2/M phase at 2 uM after 24 hrs by propidium iodide staining-based flow cytometric analysis (reference value: 8.88%); type: functional
BT-549 [5] = assay: Cell cycle arrest in human BT549 cells assessed as accumulation of cells at G0/G1 phase at 4 uM after 24 hrs by propidium iodide staining-based flow cytometric analysis (reference value: 65.28%); type: functional
BT-549 [6] = assay: Cell cycle arrest in human BT549 cells assessed as accumulation of cells at S phase at 4 uM after 24 hrs by propidium iodide staining-based flow cytometric analysis (reference value: 25.84%); type: functional
BT-549 [7] = assay: Cell cycle arrest in human BT549 cells assessed as accumulation of cells at G2/M phase at 4 uM after 24 hrs by propidium iodide staining-based flow cytometric analysis (reference value: 8.88%); type: functional
BT-549 [8] = assay: Cell cycle arrest in human BT549 cells assessed as accumulation of cells at G0/G1 phase at 8 uM after 24 hrs by propidium iodide staining-based flow cytometric analysis (reference value: 65.28%); type: functional
BT-549 [9] = assay: Cell cycle arrest in human BT549 cells assessed as accumulation of cells at S phase at 8 uM after 24 hrs by propidium iodide staining-based flow cytometric analysis (reference value: 25.84%); type: functional
BT-549 [10] = assay: Cell cycle arrest in human BT549 cells assessed as accumulation of cells at G2/M phase at 8 uM after 24 hrs by propidium iodide staining-based flow cytometric analysis (reference value: 8.88%); type: functional
BT-549 [11] = assay: Cell cycle arrest in human BT549 cells after 24 hrs by propidium iodide staining-based flow cytometric analysis; type: functional
[12] = molecular target: T1, Tubulin alpha (Homo sapiens) (UniProt P0DPH7+P68366+Q71U36+P68363+Q9BQE3+Q6PEY2+A6NHL2+Q9NY65); assay: Disruption of alpha-tubulin in human BT549 cells at 10 uM after 6 hrs by FITC/DAPI staining-based confocal microscopic analysis; type: cell-based
Outline: (§2)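 BT549 cells (2×10⁴ per well) were attached overnight on glass coverslips, then exposed to 10 or 20 µM, or to 0.1% DMSO, for 6 h. Cells were fixed in 4% paraformaldehyde, permeabilized with 0.1% Triton X-100 and blocked in 5% BSA for 60 min. Primary antibodies were α-tubulin mouse and β-tubulin rabbit monoclonals, applied overnight at 4 °C. Secondaries were FITC anti-mouse and Alexa Fluor 555 anti-rabbit, with DAPI for nuclei, and cells were imaged by laser scanning confocal microscopy.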

[13] = molecular target: T2, Tubulin beta (Homo sapiens) (UniProt P68371+Q9H4B7+Q13509+P04350+Q3ZCM7+P07437+Q13885+Q9BVA1+Q9BUF5+A6NNZ2); assay: Disruption of beta-tubulin in human BT549 cells at 10 uM after 6 hrs by FITC/DAPI staining-based confocal microscopic analysis; type: cell-based; outline: as §2
[14] = molecular target: T1, Tubulin alpha (Homo sapiens); assay: Disruption of alpha-tubulin in human BT549 cells assessed as loss of cellular structure at 10 uM after 6 hrs by FITC/DAPI staining-based confocal microscopic analysis; type: cell-based; outline: as §2
[15] = molecular target: T1, Tubulin alpha (Homo sapiens); assay: Disruption of alpha-tubulin in human BT549 cells assessed as formation of cellular rounding at 10 uM after 6 hrs by FITC/DAPI staining-based confocal microscopic analysis; type: cell-based; outline: as §2
[16] = molecular target: T2, Tubulin beta (Homo sapiens); assay: Disruption of beta-tubulin in human BT549 cells assessed as loss of cellular structure at 10 uM after 6 hrs by FITC/DAPI staining-based confocal microscopic analysis; type: cell-based; outline: as §2
[17] = molecular target: T2, Tubulin beta (Homo sapiens); assay: Disruption of beta-tubulin in human BT549 cells assessed as formation of cellular rounding at 10 uM after 6 hrs by FITC/DAPI staining-based confocal microscopic analysis; type: cell-based; outline: as §2
[18] = molecular target: T1, Tubulin alpha (Homo sapiens); assay: Disruption of alpha-tubulin in human BT549 cells assessed as short microtubule at 20 uM after 6 hrs by FITC/DAPI staining-based confocal microscopic analysis; type: cell-based; outline: as §2
[19] = molecular target: T1, Tubulin alpha (Homo sapiens); assay: Disruption of alpha-tubulin in human BT549 cells assessed as round cell shape at 20 uM after 6 hrs by FITC/DAPI staining-based confocal microscopic analysis; outline: as §2
[20] = molecular target: T1, Tubulin alpha (Homo sapiens); assay: Disruption of alpha-tubulin in human BT549 cells assessed as wrapped microtubule at 20 uM after 6 hrs by FITC/DAPI staining-based confocal microscopic analysis; type: cell-based; outline: as §2
[21] = molecular target: T2, Tubulin beta (Homo sapiens); assay: Disruption of beta-tubulin in human BT549 cells assessed as short microtubule at 20 uM after 6 hrs by FITC/DAPI staining-based confocal microscopic analysis; type: cell-based; outline: as §2
[22] = molecular target: T2, Tubulin beta (Homo sapiens); assay: Disruption of beta-tubulin in human BT549 cells assessed as round cell shape at 20 uM after 6 hrs by FITC/DAPI staining-based confocal microscopic analysis; outline: as §2
Tubulin (Sus scrofa) = Tubulin (Sus scrofa) (UniProt P02554+P02550); assay: Inhibition of pig brain tubulin polymerization at 10 uM by spectrophotometric analysis relative to control
Tubulin (Sus scrofa), sequence (P02550 whole entry, looked up): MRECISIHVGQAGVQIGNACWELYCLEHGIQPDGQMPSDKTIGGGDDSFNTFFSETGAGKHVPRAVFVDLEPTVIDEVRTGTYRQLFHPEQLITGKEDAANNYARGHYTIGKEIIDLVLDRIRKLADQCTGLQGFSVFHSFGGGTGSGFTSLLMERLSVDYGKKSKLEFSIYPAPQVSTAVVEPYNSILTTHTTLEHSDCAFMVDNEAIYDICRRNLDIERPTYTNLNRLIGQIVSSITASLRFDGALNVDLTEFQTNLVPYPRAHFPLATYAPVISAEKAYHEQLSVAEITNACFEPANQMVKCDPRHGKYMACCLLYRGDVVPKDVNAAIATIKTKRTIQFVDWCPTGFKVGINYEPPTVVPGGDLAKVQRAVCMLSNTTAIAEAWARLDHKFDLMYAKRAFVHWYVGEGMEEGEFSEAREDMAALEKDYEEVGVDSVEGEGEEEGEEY
Tubulin (Sus scrofa), sequence (P02554 whole entry, looked up): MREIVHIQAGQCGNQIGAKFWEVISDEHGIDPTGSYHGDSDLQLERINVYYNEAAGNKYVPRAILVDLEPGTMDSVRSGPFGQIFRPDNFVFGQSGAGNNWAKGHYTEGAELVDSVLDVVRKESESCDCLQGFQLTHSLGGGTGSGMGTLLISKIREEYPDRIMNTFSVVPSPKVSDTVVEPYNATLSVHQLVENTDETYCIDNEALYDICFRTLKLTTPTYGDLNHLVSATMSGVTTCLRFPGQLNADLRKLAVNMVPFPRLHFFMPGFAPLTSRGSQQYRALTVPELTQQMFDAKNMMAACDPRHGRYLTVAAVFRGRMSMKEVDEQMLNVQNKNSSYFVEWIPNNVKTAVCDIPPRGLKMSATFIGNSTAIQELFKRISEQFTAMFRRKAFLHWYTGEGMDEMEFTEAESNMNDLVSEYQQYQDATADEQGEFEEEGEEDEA
Outline: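 Tubulin polymerization inhibition was measured with compounds at a final concentration of 10 µM.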

Tubulin = Tubulin (Sus scrofa, UniProt P02554+P02550); assay: Inhibition of pig brain tubulin polymerization by spectrophotometric analysis
[23] = molecular target: T2, Tubulin beta (Homo sapiens); assay: Disruption of beta-tubulin in human BT549 cells assessed as wrapped microtubule at 20 uM after 6 hrs by DAPI staining-based confocal microscopic analysis

Q: Which IC50 (MCF7) does the source give for `COc1cc(C(=O)Nc2c(C(=O)c3ccc(Cl)cc3)[nH]c3cc(Cl)ccc23)cc(OC)c1OC` here?
A: 10.9 µM

Q: And the IC50 (MDA-MB-231)?
A: 6.43 µM

Q: And the IC50 (BT-549 [1])?
A: 3.17 µM

Q: What about the IC50 (T47D) of the same compound?
A: 0.04 µM

Q: What about the IC50 (MDA-MB-468) of the same compound?
A: 7.92 µM

Q: And the IC50 (Hs-578T)?
A: > 100 µM

Q: And the Activity (BT-549 [2])?
A: 32.1%

Q: What about the Activity (BT-549 [3]) of the same compound?
A: 41.6%

Q: What about the Activity (BT-549 [4]) of the same compound?
A: 26.29%

Q: And the Activity (BT-549 [5])?
A: 31.07%

Q: And the Activity (BT-549 [6])?
A: 33.01%

Q: What about the Activity (BT-549 [7]) of the same compound?
A: 35.92%

Q: What about the Activity (BT-549 [8]) of the same compound?
A: 19.76%

Q: What about the Activity (BT-549 [9]) of the same compound?
A: 23.66%

Q: And the Activity (BT-549 [10])?
A: 56.58%

Q: And the Activity (BT-549 [11])?
A: Dose-dependent effect

Q: What about the Activity [12] of the same compound?
A: Active

Q: What about the Activity [13] of the same compound?
A: Active

Q: What about the Activity [14] of the same compound?
A: Active

Q: And the Activity [15]?
A: Active

Q: And the Activity [16]?
A: Active

Q: What about the Activity [17] of the same compound?
A: Active

Q: What about the Activity [18] of the same compound?
A: Active

Q: What about the Activity [19] of the same compound?
A: Active

Q: And the Activity [20]?
A: Active

Q: What about the Activity [21] of the same compound?
A: Active

Q: And the Activity [22]?
A: Active

Q: And the inhibition (Tubulin (Sus scrofa))?
A: 59%

Q: And the IC50 (Tubulin)?
A: 9.5 µM

Q: And the Activity [23]?
A: Active
